This passage reports plasma protein bound results from PubChem BioAssay AID1617 (Sanford-Burnham Center for Chemical Genomics, 2009).

Molecules are shown by their SMILES. The source made the active and inactive calls.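 The calls were made as follows: active = compound at least 90% bound to plasma protein at 1 µM; inactive = the rest.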

In the data set the test system is human plasma protein binding, RED dialysis, LC/MS/MS. Nature of the data set: fraction bound to human plasma proteins – biochemical, rapid equilibrium dialysis, LC/MS/MS, ADME assay, late-stage follow-up (AID 1617). The following applies: stronger effect = higher value. In a few lines: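 Material: spiked plasma, equilibrium dialysis; buffer or medium: Isotonic PBS, pH 7.4; compound dosing: two single doses, 1 and 10 µM final, 0.1% DMSO; timing: 4 h dialysis, 37 °C, shaken; technique: LC/MS/MS of matrix-matched buffer-side and plasma-side aliquots; read-out basis: percent bound, 100 minus free percentage from buffer-to-plasma concentration ratio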
(In general: In equilibrium dialysis free small molecules cross a membrane that holds back macromolecules.)

For the compound `Cc1cc(OCC(=O)Nc2ncn[nH]2)ccc1Cl`, the plasma protein bound is 27.9% (inactive) (at 1 µM) and 16.8% (percent bound, at 10 µM).
